{"source": "paper PMC5563391", "about": "(Investigational new drugs, 2015)", "format_in_all_cases": "in vivo, human", "key": {"[1]": {"system": "peripheral blood mononuclear cells", "assay": "Cell cycle analysis by flow cytometry", "details": "arm A", "method_in_brief": "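Adults with hematologic malignancies received oral test compound once weekly on days 1, 8 and 15 of 28-day cycles, at doses from 10 to 690 mg. Blood for pharmacodynamics was drawn alongside pharmacokinetic samples. Peripheral blood mononuclear cells were analysed by flow cytometry for the percentage of cells with 2N, 4N or >4N DNA. Only patients with enough cycling cells at baseline were evaluable.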"}, "[2]": {"system": "patients with advanced hematologic malignancies", "assay": "Clinical response", "method_in_brief": "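Patients received the test compound in one of four arms, each on a 28-day cycle. Arm A took it orally once weekly on days 1, 8 and 15, and arm B orally on days 1, 2, 8, 9, 15 and 16. Arm C added IV or SC azacitidine on days 1–7 to the once-weekly oral schedule. Arm D received it IV on days 1, 8 and 15. Response used revised International Working Group criteria, or NCCN guidelines for CML.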"}, "[3]": {"system": "placental growth factor (PlGF)", "assay": "Placental growth factor concentration, biomarker of VEGF receptor inhibition", "details": "arm A", "method_in_brief": "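Arm A patients received oral test compound once weekly on days 1, 8 and 15 of 28-day cycles, at 10–690 mg. At designated time points after the first dose, blood for PlGF measurement was collected together with pharmacokinetic samples. The change from baseline in PlGF was assessed against dose.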"}, "[4]": {"assay": "Phase 1 pharmacokinetics of ilorasertib in plasma", "details": "for AUC(0-t) / Cmax / Tmax / half-life / AUC(0-inf): human, plasma; for half-life: t1/2, arm D", "method_in_brief": "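Arm A patients took oral test compound once weekly, in the morning, on days 1, 8 and 15 of 28-day cycles, at 10–690 mg. Plasma was sampled intensively up to 72 h after dosing on days 1 and 15. Noncompartmental analysis gave Cmax, Tmax, t½, AUCt and AUC∞, plus dose-normalized values. Results are summarized by dose level as mean ± SD, with individual values where N=1.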"}, "[5]": {"details": "arm A, oral once weekly, first dose, 10 mg, N=3, mean ± SD"}, "[6]": {"details": "arm A, oral once weekly, first dose, 20 mg, N=1"}, "[7]": {"details": "arm A, oral once weekly, first dose, 40 mg, N=1"}, "[8]": {"details": "arm A, oral once weekly, first dose, 80 mg, N=2, mean ± SD"}, "[9]": {"details": "arm A, oral once weekly, first dose, 160 mg, N=3, mean ± SD"}, "[10]": {"details": "arm A, oral once weekly, first dose, 240 mg, N=5, mean ± SD"}, "[11]": {"details": "arm A, oral once weekly, first dose, 340 mg, N=3, mean ± SD"}, "[12]": {"details": "arm A, oral once weekly, first dose, 440 mg, N=4, mean ± SD"}, "[13]": {"details": "arm A, oral once weekly, first dose, 540 mg, N=3, mean ± SD"}, "[14]": {"details": "arm A, oral once weekly, first dose, 640 mg, N=6, mean ± SD"}, "[15]": {"details": "arm A, oral once weekly, first dose, 690 mg, N=1"}, "[16]": {"details": "arm A, oral once weekly, first dose, all doses, N=32, mean ± SD"}, "[17]": {"details": "iv, 32 mg, arm D, IV infusion, 32 mg, day 1, N=4, mean ± SD"}, "[18]": {"details": "iv, 32 mg, arm D, IV infusion, 32 mg, day 15, N=3, mean ± SD"}}, "data": [{"smiles": "Nc1ncc(-c2cnn(CCO)c2)c2scc(-c3ccc(NC(=O)Nc4cccc(F)c4)cc3)c12", "note": "[Ilorasertib]", "values": [{"measurement": "association between ilorasertib dose and cell cycle arrest", "setting": "[1]", "result": "No association"}, {"measurement": "increase in the number of cells with 4N DNA and polyploidy", "setting": "[1]; 9 patients with sufficient cycling cells at baseline", "result": "≥ 2", "unit": "fold"}, {"measurement": "patients with a best response of stable disease", "setting": "[2]; 52 patients", "result": "Twelve"}, {"measurement": "patients with an objective response", "setting": "[2]; AML patients, among 52 patients", "result": 3}, {"measurement": "patients with CR with incomplete blood count recovery (CRi)", "setting": "[2]; AML, arm A, 640 mg, end of cycle 1", "result": 1}, {"measurement": "patients with complete response (CR)", "setting": "[2]; AML, arm A, 690 mg, end of cycle 8", "result": 1}, {"measurement": "patients with partial response", "setting": "[2]; AML, arm B, 480 mg, end of cycle 2", "result": 1}, {"measurement": "increase in PlGF", "setting": "[3]; after the first dose, dose range 10 to 690 mg", "result": "≥ 2", "unit": "fold"}, {"measurement": "relationship between dose and the magnitude of change in PlGF", "setting": "[3]", "result": "no apparent relationship"}, {"measurement": "coefficient of variation for dose-normalized Cmax", "setting": "[4]; arm A, oral", "result": "approximately 66%"}, {"measurement": "AUC0–24/D (dose-normalized AUC0–24)", "setting": "[4]; [5]", "result": "65.8 ± 35.0", "unit": "ng·h/mL/mg"}, {"measurement": "AUC∞/D (dose-normalized AUC∞)", "setting": "[4]; [5]", "result": "70.9 ± 37.9", "unit": "ng·h/mL/mg"}, {"measurement": "Cmax/D (dose-normalized Cmax)", "setting": "[4]; [5]", "result": "3.74 ± 1.56", "unit": "ng/mL/mg"}, {"measurement": "AUC0–24/D (dose-normalized AUC0–24)", "setting": "[4]; [6]", "result": 27.2, "unit": "ng·h/mL/mg"}, {"measurement": "AUC∞/D (dose-normalized AUC∞)", "setting": "[4]; [6]", "result": 28.5, "unit": "ng·h/mL/mg"}, {"measurement": "Cmax/D (dose-normalized Cmax)", "setting": "[4]; [6]", "result": 2.98, "unit": "ng/mL/mg"}, {"measurement": "AUC0–24/D (dose-normalized AUC0–24)", "setting": "[4]; [7]", "result": 43.9, "unit": "ng·h/mL/mg"}, {"measurement": "AUC∞/D (dose-normalized AUC∞)", "setting": "[4]; [7]", "result": 45.8, "unit": "ng·h/mL/mg"}, {"measurement": "Cmax/D (dose-normalized Cmax)", "setting": "[4]; [7]", "result": 4.95, "unit": "ng/mL/mg"}, {"measurement": "AUC0–24/D (dose-normalized AUC0–24)", "setting": "[4]; [8]", "result": "15.2 ± 5.10", "unit": "ng·h/mL/mg"}, {"measurement": "AUC∞/D (dose-normalized AUC∞)", "setting": "[4]; [8]", "result": "15.7 ± 5.18", "unit": "ng·h/mL/mg"}, {"measurement": "Cmax/D (dose-normalized Cmax)", "setting": "[4]; [8]", "result": "1.44 ± 4.90", "unit": "ng/mL/mg"}, {"measurement": "AUC0–24/D (dose-normalized AUC0–24)", "setting": "[4]; [9]", "result": "19.4 ± 8.86", "unit": "ng·h/mL/mg"}, {"measurement": "AUC∞/D (dose-normalized AUC∞)", "setting": "[4]; [9]", "result": "20.2 ± 9.28", "unit": "ng·h/mL/mg"}, {"measurement": "Cmax/D (dose-normalized Cmax)", "setting": "[4]; [9]", "result": "1.86 ± 0.98", "unit": "ng/mL/mg"}, {"measurement": "AUC0–24/D (dose-normalized AUC0–24)", "setting": "[4]; [10]", "result": "16.6 ± 12.4", "unit": "ng·h/mL/mg"}, {"measurement": "AUC∞/D (dose-normalized AUC∞)", "setting": "[4]; [10]", "result": "17.5 ± 13.5", "unit": "ng·h/mL/mg"}, {"measurement": "Cmax/D (dose-normalized Cmax)", "setting": "[4]; [10]", "result": "1.22 ± 0.59", "unit": "ng/mL/mg"}, {"measurement": "AUC0–24/D (dose-normalized AUC0–24)", "setting": "[4]; [11]", "result": "16.9 ± 2.56", "unit": "ng·h/mL/mg"}, {"measurement": "AUC∞/D (dose-normalized AUC∞)", "setting": "[4]; [11]", "result": "17.7 ± 2.09", "unit": "ng·h/mL/mg"}, {"measurement": "Cmax/D (dose-normalized Cmax)", "setting": "[4]; [11]", "result": "1.74 ± 1.0", "unit": "ng/mL/mg"}, {"measurement": "AUC0–24/D (dose-normalized AUC0–24)", "setting": "[4]; [12]", "result": "30.7 ± 17.1", "unit": "ng·h/mL/mg"}, {"measurement": "AUC∞/D (dose-normalized AUC∞)", "setting": "[4]; [12]", "result": "32.1 ± 18.0", "unit": "ng·h/mL/mg"}, {"measurement": "Cmax/D (dose-normalized Cmax)", "setting": "[4]; [12]", "result": "2.88 ± 1.89", "unit": "ng/mL/mg"}, {"measurement": "AUC0–24/D (dose-normalized AUC0–24)", "setting": "[4]; [13]", "result": "10.7 ± 2.0", "unit": "ng·h/mL/mg"}, {"measurement": "AUC∞/D (dose-normalized AUC∞)", "setting": "[4]; [13]", "result": "11.1 ± 2.28", "unit": "ng·h/mL/mg"}, {"measurement": "Cmax/D (dose-normalized Cmax)", "setting": "[4]; [13]", "result": "0.964 ± 0.183", "unit": "ng/mL/mg"}, {"measurement": "AUC0–24/D (dose-normalized AUC0–24)", "setting": "[4]; [14]", "result": "30.7 ± 23.1", "unit": "ng·h/mL/mg"}, {"measurement": "AUC∞/D (dose-normalized AUC∞)", "setting": "[4]; [14]", "result": "31.7 ± 23.4", "unit": "ng·h/mL/mg"}, {"measurement": "Cmax/D (dose-normalized Cmax)", "setting": "[4]; [14]", "result": "2.42 ± 1.57", "unit": "ng/mL/mg"}, {"measurement": "AUC0–24/D (dose-normalized AUC0–24)", "setting": "[4]; [15]", "result": 11.7, "unit": "ng·h/mL/mg"}, {"measurement": "AUC∞/D (dose-normalized AUC∞)", "setting": "[4]; [15]", "result": 12.3, "unit": "ng·h/mL/mg"}, {"measurement": "Cmax/D (dose-normalized Cmax)", "setting": "[4]; [15]", "result": 1.22, "unit": "ng/mL/mg"}, {"measurement": "AUC0–24/D (dose-normalized AUC0–24)", "setting": "[4]; [16]", "result": "26.3 ± 21.3", "unit": "ng·h/mL/mg"}, {"measurement": "AUC∞/D (dose-normalized AUC∞)", "setting": "[4]; [16]", "result": "27.6 ± 22.7", "unit": "ng·h/mL/mg"}, {"measurement": "Cmax/D (dose-normalized Cmax)", "setting": "[4]; [16]", "result": "2.16 ± 1.43", "unit": "ng/mL/mg"}, {"measurement": "accumulation of study drug", "setting": "[4]; arm B, between days 1 and 15, multiple doses", "result": "no apparent accumulation"}, {"measurement": "pharmacokinetic interaction between ilorasertib and azacitidine", "setting": "[4]; arm C, oral ilorasertib with azacitidine", "result": "no apparent pharmacokinetic drug-drug interaction"}, {"measurement": "time of peak plasma concentrations", "setting": "[4]; arm D, IV dosing", "result": "end of the 4-hour infusion"}, {"measurement": "AUC(0-t)", "setting": "[4]; iv, 32 mg, AUC0–24, arm D, IV infusion, 32 mg, day 1, N=4, mean ± SD", "result": "4980 ± 3900", "unit": "ng·h/mL"}, {"measurement": "AUC(0-t)", "setting": "[4]; iv, 32 mg, AUC0–24, arm D, IV infusion, 32 mg, day 15, N=3, mean ± SD", "result": "8220 ± 9110", "unit": "ng·h/mL"}, {"measurement": "Cmax", "setting": "[4]; [17]", "result": "587 ± 360", "unit": "ng/mL"}, {"measurement": "Cmax", "setting": "[4]; [18]", "result": "414 ± 140", "unit": "ng/mL"}, {"measurement": "Tmax", "setting": "[4]; [17]", "result": "4.1 ± 0.3", "unit": "h"}, {"measurement": "Tmax", "setting": "[4]; [18]", "result": 3.9, "unit": "h"}, {"measurement": "half-life", "setting": "[4]; iv, 32 mg, IV infusion, 32 mg, day 1, N=4", "result": "6.2 ± 5.1", "unit": "h"}, {"measurement": "half-life", "setting": "[4]; iv, 32 mg, IV infusion, 32 mg, day 15, N=3", "result": "5.8 ± 20.6", "unit": "h"}, {"measurement": "AUC(0-inf)", "setting": "[4]; po, 10 mg", "result": "710 ± 380", "unit": "ng·h/mL"}, {"measurement": "AUC(0-t)", "setting": "[4]; po, 10 mg, AUC0–24, arm A, oral once weekly, first dose, N=3, mean ± SD", "result": "660 ± 350", "unit": "ng·h/mL"}, {"measurement": "AUC(0-inf)", "setting": "[4]; po, 20 mg", "result": 570, "unit": "ng·h/mL"}, {"measurement": "Cmax", "setting": "[4]; po, 20 mg, arm A, oral once weekly, first dose, N=1", "result": 60, "unit": "ng/mL"}, {"measurement": "AUC(0-inf)", "setting": "[4]; po, 40 mg", "result": 1830, "unit": "ng·h/mL"}, {"measurement": "Cmax", "setting": "[4]; po, 40 mg, arm A, oral once weekly, first dose, N=1", "result": 198, "unit": "ng/mL"}]}]}
